From PubChem BioAssay
Most compounds without a hit are left out; they make up all but 12% or so of the library.
L major viab = inhibitors of Leishmania major promastigote growth | Leishmania major promastigotes, resazurin fluorescence viability | inhibition, % at 10 µM | hit rate 9% among 200,000 | AID 1063; in the data active = inhibition above about 50%;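 also: promastigotes grown with compound for 44 hours at 28 °C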
ABCB1 inh = human ABCB1 inhibition, ABCG2 as counter-screen; P08183; CCRF-Adr cells, JC-1 efflux, flow cytometry; inhibition, % at 6.6 µM; hit rate 0.067% among 190,000; AID 1326; in the data active = inhibition above about 40%;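 also: 0% = vehicle and 100% = reference inhibitor; higher value means more JC-1 retained so stronger ABCB1 efflux block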
WT yeast gro inh = growth inhibition of WT yeast, mitochondrial fusion screen; mitochondrial fusion phenotypic screen, WT strain; inhibition, % at 10 µM; hit rate 2.1% among 190,000; AID 1362; in the data active = inhibition above about 58%; tested in S. cerevisiae
ABCG2 block = human ABCG2 inhibition, ABCB1 as counter-screen; IgMXP3 cells, JC-1 efflux, flow cytometry; inhibition, % at 6.6 µM; hit rate 0.1% among 190,000;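 active = inhibition above 80%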;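 also: 0% = DMSO and 100% = nicardipine control wells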
Target sequence (Q9UNQ0 whole entry, looked up): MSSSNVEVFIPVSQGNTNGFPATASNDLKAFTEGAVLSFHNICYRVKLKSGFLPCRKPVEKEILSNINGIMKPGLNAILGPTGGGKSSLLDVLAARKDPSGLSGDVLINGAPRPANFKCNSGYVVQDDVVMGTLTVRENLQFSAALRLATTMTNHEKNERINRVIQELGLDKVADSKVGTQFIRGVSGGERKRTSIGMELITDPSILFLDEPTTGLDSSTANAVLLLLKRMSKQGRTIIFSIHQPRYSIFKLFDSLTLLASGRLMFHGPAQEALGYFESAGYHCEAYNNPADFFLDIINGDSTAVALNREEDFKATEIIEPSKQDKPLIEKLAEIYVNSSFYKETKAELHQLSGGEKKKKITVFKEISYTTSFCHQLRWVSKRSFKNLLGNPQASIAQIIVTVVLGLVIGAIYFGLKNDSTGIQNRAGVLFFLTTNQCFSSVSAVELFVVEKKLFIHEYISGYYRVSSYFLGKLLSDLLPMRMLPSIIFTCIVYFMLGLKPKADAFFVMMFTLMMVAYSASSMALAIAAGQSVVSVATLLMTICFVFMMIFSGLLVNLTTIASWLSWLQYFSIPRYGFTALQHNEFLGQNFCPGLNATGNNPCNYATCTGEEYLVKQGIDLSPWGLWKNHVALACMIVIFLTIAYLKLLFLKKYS
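Test system: IgMXP3 cells (ABCG2) mixed with DDAO far-red-labelled CCRF-Adr cells (ABCB1). Reagent: JC-1 transporter substrate. Compound dosing: single test compound dose, 6.6 µM final. Times: 10 min compound exposure, 25 °C. Detection: flow cytometry of retained JC-1 fluorescence. Read-out basis: efflux inhibition in percent versus controls. Controls: nicardipine and DMSO wells.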
RAM network inh = yeast RAM network inhibition. S. cerevisiae dse1pr::URA3 reporter, 5-FOA growth OD615, 2 d; analog-sensitive cbk1-as2 kinase mutant strain. inhibition, % at 50 µM. hit rate 1.8% among 190,000. AID 868;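 active = inhibition above a set limit, 3 SD over mean compound inhibition, cut at about 8.4% in these data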;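 also: 0% = DMSO-only wells with no growth and 100% = 10 µM 1-NA-PP1 full growth; inhibition rescues growth on 5-FOA so higher OD means more RAM inhibition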
Active calls of the source: *; x = no result shown.

SMILES	L major viab	ABCB1 inh	WT yeast gro inh	ABCG2 block	RAM network inh
CCCc1cc(NCCCCO)n2c(nc3ccccc32)c1C#N	14	2	6	2	0
Cc1ccc2nc(NC(=O)Cn3nc(C)c([N+](=O)[O-])c3C)sc2c1	69*	1	4	-1	3
CC(=O)NC(Cc1ccccc1C)C(=O)NC1CCN(c2ncccc2[N+](=O)[O-])CC1 (centres undefined)	-6	0	-26	1	5
COc1cccc2cc(C(N)=O)/c(=N/NC(=O)COc3ccc(Cl)cc3)oc12	-1	0	4	3	2
O=C1CN(C(=O)c2ccco2)C(c2ccc(F)cc2)c2cc(Cl)ccc2N1 (centres undefined)	33	x	x	x	x
Cc1c(Cc2ccccc2)c(=O)oc2cc(OCC(=O)c3ccccc3)ccc12	4	1	0	17	7
CC(NC(=O)c1ccco1)C(c1cccs1)N1CCOCC1 (centres undefined)	-3	1	6	2	1
Cc1oc(-c2ccccc2Cl)nc1CN1CCCCC1c1cccnc1 (centres undefined)	26	1	-4	4	0
COc1ccccc1NC(=O)C1=C(C)NC2=C(C(=O)CC(c3ccc(OC)c(OC)c3)C2)C1c1coc2ccccc2c1=O (centres undefined)	17	4	20	7	9.8*
O=C(NCc1ccco1)c1cc2sccc2n1Cc1ccccc1	11	1	61*	2	9.9*
O=c1c2sccc2n(Cc2ccc(F)cc2)c(=O)n1-c1ccc(F)cc1	40	2	-3	30	10*
CC1=NNC(=O)C1CC(=O)N/N=C(\C)c1ccco1 (centres undefined)	1	1	-6	0	1
CCNc1nc(NC(C)C)nc(N(C#N)Cc2ccccc2)n1	16	0	8	7	1
CCNC(=S)N(CCc1ccc(S(N)(=O)=O)cc1)C1CC(=O)N(c2ccccc2)C1=O (centres undefined)	-9	0	-7	-1	2
CCCn1c(NC(=O)C2COc3ccccc3O2)nc2ccccc21 (centres undefined)	9	1	3	6	8.6*
O=C(NC1CC1)C1CCN(C2CCN(C(=O)/C=C/c3cccs3)CC2)CC1	87*	0	2	0	0
COc1ccccc1CN(C(=O)CCl)C(C(=O)NC1CCCCC1)c1ccncc1 (centres undefined)	61*	1	0	1	2
Cc1onc(-c2c(Cl)cccc2Cl)c1C(=O)N1CCc2ccccc2C1	95*	2	-10	4	-1
O=c1c(Cl)c2oc3ccccc3nc-2c2ccccc12	81*	2	44	9	2
COc1ccccc1NC(=O)c1c(Nc2ccccc2F)sc(C(=O)Nc2cccc(Cl)c2)c1N	-13	-1	23	-8	11*
O=C(Nc1ccccc1O)/C(=C\c1ccccc1)NC(=O)c1ccccc1	10	1	-9	2	0
CCC(C)NCC(=O)Nc1ccc(-c2nc3cc(NC(=O)CNC(C)CC)ccc3o2)cc1 (centres undefined)	99*	0	2	2	1
CCOC(=O)c1c(NC(=O)CSc2ncnc3ccccc23)sc(C)c1C	77*	2	-17	9	8.9*
COc1cc2c(C(=O)N3CCN(c4cccc(Cl)c4)CC3)cn(C)c(=O)c2cc1OC	-3	0	-14	3	4
CSc1ncc(CN2CCCC(C(=O)c3ccc(C(C)(C)C)cc3)C2)cn1 (centres undefined)	88*	0	46	1	-1
O=C(c1ccc(-c2ccc([N+](=O)[O-])cc2)o1)N1CCCCC1	100*	2	40	3	2
CCO[C@@H]1OC(C(=O)N2CCCCCCC2)=C[C@H](c2ccc3c(c2)OCO3)[C@H]1CCCO	-1	0	6	0	1
COc1ccc(C(=O)C(CN2CCOCC2)c2ccccc2)cc1 (centres undefined)	101*	0	33	-1	2
COc1cccc(CC2(CO)CCCN(Cc3ccc(C)s3)C2)c1 (centres undefined)	67*	1	8	1	0
COc1cccc2sc(Nc3nnc(-c4ccc(F)cc4)o3)nc12	96*	-3	2	-5	0
